{
  "source": "ChEMBL document CHEMBL4261600",
  "about": "(Eur J Med Chem, 2018)",
  "key": {"[1]": {"target": "Dual specificity protein kinase CLK1 (Homo sapiens) (UniProt P49759)", "assay": "Binding affinity to wild-type human full length CLK1 (M1 to I484 residues) expressed in bacterial expression system assessed as remaining unbound target protein level at 1000 nM by Kinomescan method relative to control", "method_in_brief": "(§1)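 KINOMEscan competitive binding profile at 1 μM inhibitor. Remaining target binding reported as percent of DMSO control.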"}, "[2]": {"test_system": "Mast/stem cell growth factor receptor Kit (Homo sapiens), P10721 [V559D]", "sequence (P10721 whole entry V559D, the tested form may be a part)": "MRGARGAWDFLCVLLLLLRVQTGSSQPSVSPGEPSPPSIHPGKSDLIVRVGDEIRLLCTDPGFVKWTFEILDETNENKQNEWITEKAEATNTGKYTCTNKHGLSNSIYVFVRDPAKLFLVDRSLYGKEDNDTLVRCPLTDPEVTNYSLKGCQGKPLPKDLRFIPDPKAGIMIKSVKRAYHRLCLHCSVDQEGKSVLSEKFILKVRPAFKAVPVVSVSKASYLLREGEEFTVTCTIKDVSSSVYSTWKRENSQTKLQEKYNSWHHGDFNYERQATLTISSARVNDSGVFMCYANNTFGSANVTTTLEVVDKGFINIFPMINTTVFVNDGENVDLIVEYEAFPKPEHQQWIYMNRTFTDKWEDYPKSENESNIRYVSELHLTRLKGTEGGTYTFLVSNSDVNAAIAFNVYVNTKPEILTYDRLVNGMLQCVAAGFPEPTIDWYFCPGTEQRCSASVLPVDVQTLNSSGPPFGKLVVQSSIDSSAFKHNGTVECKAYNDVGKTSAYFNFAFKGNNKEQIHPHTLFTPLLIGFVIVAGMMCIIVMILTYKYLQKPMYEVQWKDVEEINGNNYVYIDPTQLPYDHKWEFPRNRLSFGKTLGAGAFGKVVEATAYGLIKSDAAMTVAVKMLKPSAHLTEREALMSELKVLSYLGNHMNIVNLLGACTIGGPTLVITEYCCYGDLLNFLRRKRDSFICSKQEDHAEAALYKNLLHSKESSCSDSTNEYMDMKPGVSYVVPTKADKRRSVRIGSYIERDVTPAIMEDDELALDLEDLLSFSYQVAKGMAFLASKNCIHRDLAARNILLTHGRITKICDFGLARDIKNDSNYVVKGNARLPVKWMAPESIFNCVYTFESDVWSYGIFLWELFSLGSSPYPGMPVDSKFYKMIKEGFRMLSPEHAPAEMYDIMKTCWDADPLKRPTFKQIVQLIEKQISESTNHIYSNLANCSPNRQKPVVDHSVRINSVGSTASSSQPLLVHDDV", "assay": "Binding affinity to human partial length KIT V559D mutant (Y545 to D952 residues) expressed in bacterial expression system assessed as remaining unbound target protein level at 1000 nM by Kinomescan method relative to control", "method_in_brief": "(§2)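 KINOMEscan competition-binding profiling across the panel of 468 kinases and mutants, with inhibitor tested at 1 μM. Binding is expressed as percent of control, with DMSO as the reference control.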"}, "[3]": {"target": "Ephrin type-A receptor 1 (Homo sapiens) (UniProt P21709)", "sequence (P21709 whole entry, the tested form may be a part)": "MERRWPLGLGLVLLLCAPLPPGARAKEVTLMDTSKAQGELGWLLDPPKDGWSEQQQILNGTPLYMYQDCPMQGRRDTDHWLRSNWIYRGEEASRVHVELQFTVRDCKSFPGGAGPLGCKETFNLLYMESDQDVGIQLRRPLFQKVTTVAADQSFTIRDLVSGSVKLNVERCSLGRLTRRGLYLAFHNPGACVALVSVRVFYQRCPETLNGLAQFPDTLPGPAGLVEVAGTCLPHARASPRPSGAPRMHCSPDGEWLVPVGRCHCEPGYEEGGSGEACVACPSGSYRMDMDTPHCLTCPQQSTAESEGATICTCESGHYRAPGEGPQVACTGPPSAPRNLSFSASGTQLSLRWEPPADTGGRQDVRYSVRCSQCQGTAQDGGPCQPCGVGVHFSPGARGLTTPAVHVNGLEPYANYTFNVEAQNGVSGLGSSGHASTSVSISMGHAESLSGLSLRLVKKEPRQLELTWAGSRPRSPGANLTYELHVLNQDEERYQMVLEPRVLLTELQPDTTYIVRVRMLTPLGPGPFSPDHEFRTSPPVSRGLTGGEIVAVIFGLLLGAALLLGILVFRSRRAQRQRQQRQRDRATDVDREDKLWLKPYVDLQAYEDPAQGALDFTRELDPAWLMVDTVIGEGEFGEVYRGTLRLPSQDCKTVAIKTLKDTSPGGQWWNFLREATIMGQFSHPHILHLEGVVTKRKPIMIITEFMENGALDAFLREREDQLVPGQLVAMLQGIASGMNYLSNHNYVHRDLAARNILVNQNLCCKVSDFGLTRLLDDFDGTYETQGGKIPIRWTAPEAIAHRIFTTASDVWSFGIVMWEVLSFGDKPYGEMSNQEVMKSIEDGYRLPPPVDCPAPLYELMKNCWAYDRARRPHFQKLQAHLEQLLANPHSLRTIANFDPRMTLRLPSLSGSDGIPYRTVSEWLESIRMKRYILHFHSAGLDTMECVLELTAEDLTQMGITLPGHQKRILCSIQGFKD", "assay": "Binding affinity to wild-type human partial length EPHA1 (V588 to I913 residues) expressed in bacterial expression system assessed as remaining unbound target protein level at 1000 nM by Kinomescan method relative to control", "method_in_brief": "(§3)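 KINOMEscan binding panel of 468 kinases/mutants. Inhibitor was tested at a single concentration of 1 μM. Binding is reported as percent of control, defined relative to a DMSO control.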"}, "[4]": {"target": "Death-associated protein kinase 1 (Homo sapiens) (UniProt P53355)", "assay": "Binding affinity to wild-type human partial length DAPK1 (M1 to F296 residues) expressed in bacterial expression system assessed as remaining unbound target protein level at 1000 nM by Kinomescan method relative to control", "method_in_brief": "(§4)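 KINOMEscan competition binding profile across a panel of 468 kinases and mutants, with the inhibitor tested at a single concentration of 1 μM. Binding is reported as percent of control, meaning signal relative to a DMSO control.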"}, "[5]": {"target": "Cyclin-dependent kinase 4 (Homo sapiens) (UniProt P11802)", "sequence (P11802 whole entry, the tested form may be a part)": "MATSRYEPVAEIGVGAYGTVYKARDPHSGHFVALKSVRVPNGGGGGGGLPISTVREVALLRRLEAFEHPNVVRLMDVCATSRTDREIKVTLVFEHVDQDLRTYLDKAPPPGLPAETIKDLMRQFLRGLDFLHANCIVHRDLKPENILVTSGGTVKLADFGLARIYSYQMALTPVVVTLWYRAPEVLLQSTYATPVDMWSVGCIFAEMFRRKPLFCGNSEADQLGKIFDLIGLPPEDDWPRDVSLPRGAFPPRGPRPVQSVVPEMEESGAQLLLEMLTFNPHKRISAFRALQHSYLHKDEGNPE", "assay": "Binding affinity to wild-type human full length CDK4 (M1 to E303 residues) expressed in mammalian expression system assessed as remaining unbound target protein level at 1000 nM by Kinomescan method relative to control", "method_in_brief": "as §1"}, "[6]": {"target": "Serine/threonine-protein kinase haspin (Homo sapiens) (UniProt Q8TF76)", "assay": "Binding affinity to wild-type human partial length HASPIN (I452 to K798 residues) expressed in mammalian expression system assessed as remaining unbound target protein level at 1000 nM by Kinomescan method relative to control", "method_in_brief": "as §3"}, "[7]": {"target": "Dual specificity protein kinase TTK (Homo sapiens) (UniProt P33981)", "assay": "Binding affinity to wild-type human partial length TTK (N505 to V798 residues) expressed in bacterial expression system assessed as remaining unbound target protein level at 1000 nM by Kinomescan method relative to control"}, "HL-60": {"test_system": "HL-60", "assay": "Antiproliferative activity against human HL60 cells after 72 hrs by Celltiter-Glo assay", "type": "functional", "settings": "HL-60, 72 h", "method_in_brief": "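Cells seeded at 3000/well in 96-well plates, exposed to serially diluted compound for 72 h at 37 °C, 5% CO2. Viability read by CellTiter-Glo luminescence and normalized to DMSO control. GI50 derived from curve fit, mean of three independent measurements. Culture media: DMEM/10% FBS for adherent lines; IMDM for MV4-11 and MEC-1/2; RPMI 1640 for suspension lines and CHL.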"}, "[8]": {"target": "Serine/threonine-protein kinase MARK2 (Homo sapiens) (UniProt Q7KZI7)", "assay": "Binding affinity to wild-type human partial length MARK2 (M1 to R450 residues) expressed in bacterial expression system assessed as remaining unbound target protein level at 1000 nM by Kinomescan method relative to control"}, "[9]": {"target": "Serine/threonine-protein kinase D2 (Homo sapiens) (UniProt Q9BZL6)", "assay": "Binding affinity to wild-type human partial length PRKD2 (A519 to E838 residues) expressed in bacterial expression system assessed as remaining unbound target protein level at 1000 nM by Kinomescan method relative to control"}, "[10]": {"test_system": "Tyrosine-protein kinase ABL1 (Homo sapiens), P00519 [Q252H]", "assay": "Binding affinity to human non-phosphorylated ABL1 Q252H mutant (S229 to K512 residues) expressed in mammalian expression system assessed as remaining unbound target protein level at 1000 nM by Kinomescan method relative to control", "method_in_brief": "as §2"}, "[11]": {"target": "Ribosomal protein S6 kinase alpha-3 (Homo sapiens) (UniProt P51812)", "assay": "Binding affinity to wild-type human partial length C-terminal RSK2 kinase domain 2 (V402 to S715 residues) expressed in mammalian expression system assessed as remaining unbound target protein level at 1000 nM by Kinomescan method relative to control", "method_in_brief": "(§5)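 Profiled in a KINOMEscan binding panel with the inhibitor at a single concentration of 1 μM. Binding to each kinase was read out as percent of control, relative to a DMSO control. Strong binders were defined as those with a percent control value below 1.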"}, "[12]": {"target": "LIM domain kinase 2 (Homo sapiens) (UniProt P53671)", "sequence (P53671 whole entry, looked up, the tested form may be a part)": "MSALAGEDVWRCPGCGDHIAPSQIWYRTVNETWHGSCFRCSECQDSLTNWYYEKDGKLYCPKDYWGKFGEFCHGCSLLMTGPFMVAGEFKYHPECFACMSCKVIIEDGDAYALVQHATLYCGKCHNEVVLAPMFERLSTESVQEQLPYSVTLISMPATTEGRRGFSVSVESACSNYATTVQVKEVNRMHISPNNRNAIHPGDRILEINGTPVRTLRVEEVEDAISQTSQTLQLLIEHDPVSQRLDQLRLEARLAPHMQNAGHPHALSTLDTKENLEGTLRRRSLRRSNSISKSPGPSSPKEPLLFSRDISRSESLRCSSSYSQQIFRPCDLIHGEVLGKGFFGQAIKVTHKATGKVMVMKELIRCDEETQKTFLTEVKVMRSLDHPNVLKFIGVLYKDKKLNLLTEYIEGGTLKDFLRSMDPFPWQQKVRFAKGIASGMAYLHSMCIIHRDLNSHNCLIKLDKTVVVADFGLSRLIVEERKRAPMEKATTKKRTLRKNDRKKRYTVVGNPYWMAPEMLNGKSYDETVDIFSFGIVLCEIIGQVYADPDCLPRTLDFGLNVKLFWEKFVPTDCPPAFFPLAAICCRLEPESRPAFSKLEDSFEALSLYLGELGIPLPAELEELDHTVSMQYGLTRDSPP", "assay": "Binding affinity to wild-type human full length LIMK2 (M1 to P638 residues) expressed in bacterial expression system assessed as remaining unbound target protein level at 1000 nM by Kinomescan method relative to control", "method_in_brief": "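Single-point competition binding screen across a panel of 468 kinases and mutants, with the inhibitor at 1 μM. Binding is read out as percent of a DMSO control, and targets below 1 percent control were classed as strong binders.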"}, "[13]": {"target": "Tyrosine-protein kinase ABL1 (Homo sapiens) (UniProt P00519)", "assay": "Binding affinity to wild-type human phosphorylated ABL1 (S229 to K512 residues) expressed in mammalian expression system assessed as remaining unbound target protein level at 1000 nM by Kinomescan method relative to control"}, "[14]": {"assay": "Oral bioavailability in Sprague-Dawley rat at 20 mg/kg by LC-MS/MS analysis", "type": "ADME, organism-based", "settings": "in vivo"}, "[15]": {"target": "Calcium/calmodulin-dependent protein kinase kinase 2 (Homo sapiens) (UniProt Q96RR4)", "sequence (Q96RR4 2-588 limits assumed)": "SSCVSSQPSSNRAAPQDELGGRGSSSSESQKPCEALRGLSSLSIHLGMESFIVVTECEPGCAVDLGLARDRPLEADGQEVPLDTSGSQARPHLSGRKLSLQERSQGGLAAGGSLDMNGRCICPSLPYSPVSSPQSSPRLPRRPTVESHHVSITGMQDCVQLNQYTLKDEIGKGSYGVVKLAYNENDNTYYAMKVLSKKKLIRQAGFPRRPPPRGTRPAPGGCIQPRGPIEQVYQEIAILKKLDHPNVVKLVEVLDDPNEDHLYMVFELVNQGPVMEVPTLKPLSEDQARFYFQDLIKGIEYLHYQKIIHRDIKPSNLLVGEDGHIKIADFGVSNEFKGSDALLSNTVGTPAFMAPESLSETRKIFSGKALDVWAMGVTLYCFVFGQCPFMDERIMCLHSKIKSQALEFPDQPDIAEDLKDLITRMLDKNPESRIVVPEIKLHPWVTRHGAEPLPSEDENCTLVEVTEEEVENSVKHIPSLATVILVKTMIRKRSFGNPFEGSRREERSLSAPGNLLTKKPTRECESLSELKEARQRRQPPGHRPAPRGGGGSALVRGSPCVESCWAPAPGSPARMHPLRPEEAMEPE", "assay": "Binding affinity to wild-type human partial length CAMKK2 (D65 to V471 residues) expressed in bacterial expression system assessed as remaining unbound target protein level at 1000 nM by Kinomescan method relative to control", "method_in_brief": "as §5"}, "[16]": {"target": "Mitogen-activated protein kinase kinase kinase 5 (Homo sapiens) (UniProt Q99683)", "assay": "Binding affinity to wild-type human partial length ASK1 (E648 to S964 residues) expressed in bacterial expression system assessed as remaining unbound target protein level at 1000 nM by Kinomescan method relative to control", "method_in_brief": "as §4"}, "[17]": {"target": "Receptor tyrosine-protein kinase erbB-3 (Homo sapiens) (UniProt P21860)", "assay": "Binding affinity to wild-type human partial length ERBB3 (G684 to A987 residues) expressed in mammalian expression system assessed as remaining unbound target protein level at 1000 nM by Kinomescan method relative to control", "method_in_brief": "as §3"}, "[18]": {"target": "Serine/threonine-protein kinase Nek1 (Homo sapiens) (UniProt Q96PY6)", "sequence (Q96PY6 whole entry, the tested form may be a part)": "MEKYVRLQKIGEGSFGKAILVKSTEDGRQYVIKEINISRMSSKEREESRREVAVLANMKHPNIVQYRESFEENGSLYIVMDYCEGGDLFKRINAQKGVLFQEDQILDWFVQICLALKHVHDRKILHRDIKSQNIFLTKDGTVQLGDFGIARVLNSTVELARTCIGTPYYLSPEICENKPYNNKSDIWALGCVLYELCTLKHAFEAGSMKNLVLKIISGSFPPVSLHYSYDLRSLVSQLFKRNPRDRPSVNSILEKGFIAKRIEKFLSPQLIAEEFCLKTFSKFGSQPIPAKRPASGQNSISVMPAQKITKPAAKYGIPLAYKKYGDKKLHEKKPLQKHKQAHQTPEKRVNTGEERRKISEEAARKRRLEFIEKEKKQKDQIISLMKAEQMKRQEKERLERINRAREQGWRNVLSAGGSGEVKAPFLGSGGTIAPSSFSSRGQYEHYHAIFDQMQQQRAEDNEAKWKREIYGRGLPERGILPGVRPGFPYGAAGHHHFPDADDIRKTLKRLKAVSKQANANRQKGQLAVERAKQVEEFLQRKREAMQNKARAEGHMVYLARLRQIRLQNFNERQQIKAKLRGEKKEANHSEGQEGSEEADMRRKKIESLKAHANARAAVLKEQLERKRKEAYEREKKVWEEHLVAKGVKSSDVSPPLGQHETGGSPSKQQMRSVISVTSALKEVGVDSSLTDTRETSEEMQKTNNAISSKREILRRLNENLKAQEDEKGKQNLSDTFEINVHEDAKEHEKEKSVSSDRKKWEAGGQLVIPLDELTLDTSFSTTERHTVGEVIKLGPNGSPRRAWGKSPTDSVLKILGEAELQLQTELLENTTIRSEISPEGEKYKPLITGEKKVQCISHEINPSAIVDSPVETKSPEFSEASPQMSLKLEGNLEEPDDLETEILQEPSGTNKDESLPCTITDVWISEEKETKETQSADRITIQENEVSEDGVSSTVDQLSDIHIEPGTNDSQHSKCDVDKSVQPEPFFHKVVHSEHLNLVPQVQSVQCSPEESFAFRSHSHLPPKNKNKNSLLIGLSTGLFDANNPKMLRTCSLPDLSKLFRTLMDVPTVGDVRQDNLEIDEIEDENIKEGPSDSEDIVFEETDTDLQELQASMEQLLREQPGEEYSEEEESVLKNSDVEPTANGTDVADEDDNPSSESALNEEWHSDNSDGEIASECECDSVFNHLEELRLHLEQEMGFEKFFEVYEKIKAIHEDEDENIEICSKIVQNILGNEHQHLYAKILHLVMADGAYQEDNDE", "assay": "Binding affinity to wild-type human partial length NEK1 (M1 to K278 residues) expressed in bacterial expression system assessed as remaining unbound target protein level at 1000 nM by Kinomescan method relative to control"}},
  "data": [
    {"molecule": "COCCN[C@H]1CC[C@H](Nc2cc(-c3csc(NCC4(C#N)CCOCC4)n3)c(Cl)cn2)CC1", "values": [
      {"measurement": "Activity", "setting": "[1]", "result": 18, "unit": "%"},
      {"measurement": "Activity", "setting": "[2]", "result": 100, "unit": "%"},
      {"measurement": "Activity", "setting": "[3]", "result": 39, "unit": "%"},
      {"measurement": "Activity", "setting": "[4]", "result": 80, "unit": "%"},
      {"measurement": "Activity", "setting": "[5]", "result": 93, "unit": "%"},
      {"measurement": "Activity", "setting": "[6]", "result": 94, "unit": "%"},
      {"measurement": "Activity", "setting": "[7]", "result": 86, "unit": "%"},
      {"measurement": "GI50", "setting": "HL-60", "result": 56, "unit": "nM"},
      {"measurement": "Activity", "setting": "[8]", "result": 100, "unit": "%"},
      {"measurement": "Activity", "setting": "[9]", "result": 70, "unit": "%"},
      {"measurement": "Activity", "setting": "[10]", "result": 97, "unit": "%"},
      {"measurement": "Activity", "setting": "[11]", "result": 98, "unit": "%"},
      {"measurement": "Activity", "setting": "[12]", "result": 76, "unit": "%"},
      {"measurement": "Activity", "setting": "[13]", "result": 91, "unit": "%"},
      {"measurement": "bioavailability", "setting": "[14]", "result": 45.1, "unit": "%"},
      {"measurement": "Activity", "setting": "[15]", "result": 100, "unit": "%"},
      {"measurement": "Activity", "setting": "[16]", "result": 77, "unit": "%"},
      {"measurement": "Activity", "setting": "[17]", "result": 93, "unit": "%"},
      {"measurement": "Activity", "setting": "[18]", "result": 85, "unit": "%"}
    ]}
  ]
}
